Results taken from ChEMBL document CHEMBL4196071, “Discovery of tetrahydrocarbazoles with potent hypoglycemic and hypolipemic activities” (Eur J Med Chem, 2018).
Blank lines part the entries; values can stand above or below the compound they belong to. Calls of active or inactive are those of the source. No cut-off for these calls is given here.

Columns and labels:
[1] = biological target: T1, AMP-activated protein kinase, AMPK (Homo sapiens) (UniProt P54646+O43741+P54619+Q9UGJ0+Q9Y478+Q13131+Q9UGI9); assay: Activation of AMPK in human HepG2 cells assessed as induction of glucose consumption at 10 uM treated over 24 hrs by glucose oxidase method relative to control; format: cell-based
Summary of the method: (§1)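 HepG2 cells kept in DMEM (25 mM D-glucose) with 10% serum at 37 °C, 5% CO2. At 80-90% confluence the medium was switched to serum-free RPMI-1640 with 11.1 mM glucose and 0.2% BSA. Compounds in DMSO (0.5% v/v vehicle control) were given for 24 h. Medium glucose was read by glucose oxidase; consumption = cell-free blank wells minus cell wells. Student's t test against control.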

HepG2 [2] = assay: Activation of AMPKalpha in human HepG2 cells assessed as ACC phosphorylation at Ser79 residue at 10 uM by Western blot analysis; format: cell-based
Summary of the method: (§2)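 HepG2 cells were treated at 10 μM and lysed in pH 7.5 Tris buffer containing NaF, β-glycerophosphate, EDTA/EGTA, Triton X-100 and protease inhibitors, then cleared at 10,000 × g for 30 min at 4 °C. Equal lysate volumes were run on 8% SDS-PAGE and transferred to PVDF. Blots were probed for p-AMPKα (Thr172) and p-ACC (Ser79) with HRP secondary antibodies.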

HepG2 [3] = assay: Induction of AMPKalpha phosphorylation at Thr172 residue in human HepG2 cells at 10 uM by Western blot analysis; format: cell-based; summary of the method: as §2
Mus musculus [4] = assay: Hypoglycemic activity in db/db mouse assessed as decrease in blood glucose level at 30 mg/kg, po administered as single dose measured at 3 hrs post last dose (reference value: 0.0 +/- 4.1%); format: functional; set-up: scale not given: the % may be the effect or the level left
Mus musculus [5] = assay: Hypoglycemic activity in db/db mouse assessed as decrease in blood glucose level at 30 mg/kg, po treated for 3 week measured at 3 hrs post last dose (reference value: 0.0 +/- 6.8%); format: functional; set-up: scale not given: the % may be the effect or the level left
Mus musculus [6] = assay: Hypoglycemic activity in db/db mouse assessed as decrease in blood glucose level at 30 mg/kg, po treated for 1 week measured at 3 hrs post last dose (reference value: 0.0 +/- 8.6%); format: functional; set-up: scale not given: the % may be the effect or the level left
Mus musculus [7] = assay: Hypolipemic activity in db/db mouse assessed as plasma fasting triglyceride level at 30 mg/kg, po treated for 3 consecutive weeks (reference value: 0.70 to 0.97 mM); format: functional
Mus musculus [8] = assay: Hypolipemic activity in db/db mouse assessed as total plasma cholesterol level at 30 mg/kg, po treated for 3 consecutive weeks (reference value: 6.05 to 6.98 mM); format: functional
Mus musculus [9] = assay: Hypoglycemic activity in db/db mouse assessed as decrease in blood glucose level at 30 mg/kg, po treated for 2 week measured at 3 hrs post last dose (reference value: 0.0 +/- 4.0%); format: functional; set-up: scale not given: the % may be the effect or the level left
Mus musculus [10] = assay: Toxicity in db/db mouse assessed as increase in body weight at 30 mg/kg, po treated for 1 to 3 weeks measured at 3 hrs post last dose relative to control; format: organism-based; conditions: in vivo
[11] = biological target: T1, AMP-activated protein kinase, AMPK (Homo sapiens); assay: Activation of AMPK in human HepG2 cells assessed as induction of glucose consumption at 1 uM treated over 24 hrs by glucose oxidase method relative to control; format: cell-based; summary of the method: as §1
[12] = biological target: T1, AMP-activated protein kinase, AMPK (Homo sapiens); assay: Activation of AMPK in human HepG2 cells assessed as induction of glucose consumption at 0.1 uM treated over 24 hrs by glucose oxidase method relative to control; format: cell-based; summary of the method: as §1
[13] = biological target: T1, AMP-activated protein kinase, AMPK (Homo sapiens); assay: Activation of AMPK in human HepG2 cells assessed as induction of glucose consumption treated over 24 hrs by glucose oxidase method; format: cell-based; summary of the method: as §1

Activity [1]: 60.3%
SMILES: COc1ccc(S(=O)(=O)n2c3c(c4cc(OCc5ccccc5)ccc42)CC(C(=O)O)CC3)cc1 (stereo not given)

Activity [1]: 47.5%
SMILES: O=C(O)C1CCc2c(c3cc4c(cc3n2S(=O)(=O)c2ccc(Cl)cc2)OCO4)C1 (stereo not given)

Activity [1]: 30.4%
SMILES: O=C(O)C1CCc2c(c3cc(OCc4ccccc4)ccc3n2Cc2ccccc2)C1 (stereo not given)

Activity [1]: 47.5%
SMILES: O=C(O)C1CCc2c(c3cc(OCc4ccccn4)ccc3n2C(=O)c2ccc(Cl)cc2)C1 (stereo not given)

Activity [1]: 47.5%
SMILES: Cc1nc(C)c(COc2ccc3c(c2)c2c(n3C(=O)c3ccc(Cl)cc3)CCC(C(=O)O)C2)nc1C (stereo not given)
Activity (HepG2 [2]): Active | Activity (HepG2 [3]): Active

Activity [1]: 64.5%
SMILES: O=C(O)C1CCc2c(c3cc(OCc4ccccc4)ccc3n2S(=O)(=O)c2ccc(Cl)cc2)C1 (stereo not given)
Activity (Mus musculus [4]): 15.5% | Activity (Mus musculus [5]): 14.3% | Activity (Mus musculus [6]): 28.9% | Activity (Mus musculus [7]): 0.99 mM | Activity (Mus musculus [8]): 6.91 mM | Activity (Mus musculus [9]): 16.3% | Activity (Mus musculus [10]): 3.7%

Activity [1]: 34.3%
SMILES: O=C(O)C1CCc2c(c3cc(OCc4ccccc4)ccc3n2Cc2ccc(F)cc2)C1 (stereo not given)

Activity [11]: 37.2% | Activity [1]: 48.4 to 52.3% | Activity [12]: 29% | Activity [13]: Dose-dependent effect
SMILES: O=C(O)C1CCc2[nH]c3ccc(OCc4ccccc4)cc3c2C1 (stereo not given)
Activity (HepG2 [2]): Active | Activity (HepG2 [3]): Active

Activity [11]: 20.1% | Activity [1]: 53.4 to 68.8% | Activity [12]: 0.11% | Activity [13]: Dose-dependent effect
SMILES: O=C(O)C1CCc2c(c3cc(OCc4ccc(F)cc4)ccc3n2C(=O)c2ccc(Cl)cc2)C1 (stereo not given)

Activity [1]: 50.5%
SMILES: COc1ccc2c(c1)c1c(n2C(=O)c2ccc(Cl)cc2)CCC(C(=O)O)C1 (stereo not given)

Activity [11]: 27.3% | Activity [1]: 55.3 to 60.6% | Activity [12]: 1.79% | Activity [13]: Dose-dependent effect
SMILES: O=C(O)C1CCc2c(c3cc(OCc4ccccc4)ccc3n2C(=O)c2ccc(Cl)cc2)C1 (stereo in doubt; (+)-7a)
Activity (HepG2 [2]): Active | Activity (HepG2 [3]): Active

SMILES: CCc1ccc(CCOc2ccc(CC3SC(=O)NC3=O)cc2)nc1 (stereo not given) [PIOGLITAZONE]
Activity (Mus musculus [4]): 21.9% | Activity (Mus musculus [5]): 37.4% | Activity (Mus musculus [6]): 37.1% | Activity (Mus musculus [7]): 0.51 mM | Activity (Mus musculus [8]): 7.89 mM | Activity (Mus musculus [9]): 34.5% | Activity (Mus musculus [10]): 16.3%
